This is an account of results in ChEMBL document CHEMBL3758073, “Synthesis and Biochemical Evaluation of 3-Phenoxy-1,4-diarylazetidin-2-ones as Tubulin-Targeting Antitumor Agents” (J Med Chem, 2016).

Activity calls are given as the source filed them. The calls are words filed in the database; no cut-off is given here.

In series [1] the test system is MCF7. Description: Binding affinity to beta-Tubulin in human MCF7 cells assessed as inhibition of protein-EBI adduct formation at Cys239 and Cys354 at 10 uM pre-incubated for 2 hrs followed by EBI addition after 1.5 hrs by Western blot analysis. It is filed as cell-based. A digest of the protocol: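 MCF-7 seeded at 5×10^4 cells/well and incubated overnight. Treated 2 h with test agent at 10 μM or with vehicle (0.1% v/v ethanol), then with N,N'-ethylene-bis(iodoacetamide) for a further 1.5 h. Cells washed in ice-cold PBS and lysed in Laemmli buffer. SDS-PAGE, PVDF transfer and β-tubulin immunoblot to detect the faster-migrating β-tubulin–EBI adduct. Three independent experiments.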
(In general: In western blotting, separated proteins are transferred to a membrane and probed.)

Series [2] concerns MCF7. Kind of series: Cytotoxicity against human MCF7 cells assessed as induction of cell death at 10 uM after 72 hrs by LDH assay. Type of series: cell-based. Particulars: mcf7, 72 h. A digest of the protocol:
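Cell death in MCF-7 measured by LDH release. Seeding and dosing as for the MTT assay; after 72 h, lysis solution added to blank wells for 1 h to give 100% death. Supernatant mixed with substrate (INT to formazan) for 30 min at rt in the dark, then stopped and read at 490 nm. Percentage cell death reported at 10 μM; assays in triplicate.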

The nature of series [3]: Antiproliferative activity against human NCI60 cells by SRB assay. It is filed as functional. A digest of the protocol:
(§1)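 NCI panel of 56 cell lines (MCF-7 included), run after an initial single-dose 10 μM screen. Five-dose testing used a sulphorhodamine B protein-staining read-out. GI50 (50% growth inhibition) and LC50 (50% lethal concentration) were derived for each line, and a mean GI50 was taken across the panel.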
(The SRB assay estimates cell density from bound dye.)

The test system of series [4] is MCF7. Kind of series: Antiproliferative activity against human MCF7 cells by SRB assay. Type of series: functional. A digest of the protocol: as §1
For series [5], the system named is MCF7. Kind of series: Antiproliferative activity against human MCF7 cells assessed as cell viability pre-incubated for 24 hrs with CO2 followed by compound addition after 72 hrs by MTT assay. Type of series: functional, cell-based. A digest of the protocol: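 MCF-7 grown in Eagle's MEM with 10% FBS, 2 mM L-glutamine, penicillin/streptomycin and 1% non-essential amino acids. Cells seeded at 2.5 x 10⁴ cells/mL, 24 h at 37 °C, then dosed from ethanol stocks over 1 nM–100 µM (vehicle 1% v/v ethanol) for 72 h. MTT at 1 mg/mL final, 2 h in the dark, DMSO solubilisation. Viability set against untreated controls; IC50 is the mean of three experiments in triplicate.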
Background: Tetrazolium dyes change colour on reduction, which living cells bring about.

The target of series [6] is Tubulin (Sus scrofa) (UniProt P02554+P02550). Kind of series: Inhibition of porcine tubulin polymerization assessed as inhibition of tubulin assembly Vmax rate at 10 uM by spectrophotometric analysis. Type of series: protein assay. A digest of the protocol: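 Tubulin polymerisation kit (>97% pure porcine tubulin, OD-based). Tubulin plus GTP at 37 °C with test agent at 10 μM final; 1% v/v ethanol as vehicle. A340 read every 30 s for 60 min at 37 °C. Fold change in Vmax calculated relative to vehicle; mean of three separate experiments.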
Tubulin (Sus scrofa), sequence (P02550 whole entry, looked up): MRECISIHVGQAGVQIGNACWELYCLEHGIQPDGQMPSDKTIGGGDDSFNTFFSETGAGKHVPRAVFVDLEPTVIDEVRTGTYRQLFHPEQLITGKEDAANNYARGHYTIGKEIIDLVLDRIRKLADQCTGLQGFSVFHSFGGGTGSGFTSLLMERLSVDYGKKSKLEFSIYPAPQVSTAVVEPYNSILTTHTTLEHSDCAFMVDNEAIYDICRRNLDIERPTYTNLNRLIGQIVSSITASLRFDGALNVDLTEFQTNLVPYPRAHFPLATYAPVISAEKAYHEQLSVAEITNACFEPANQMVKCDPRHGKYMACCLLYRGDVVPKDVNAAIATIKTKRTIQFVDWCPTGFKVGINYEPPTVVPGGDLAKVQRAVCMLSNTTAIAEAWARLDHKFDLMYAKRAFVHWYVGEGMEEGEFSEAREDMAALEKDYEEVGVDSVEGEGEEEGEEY
Tubulin (Sus scrofa), sequence (P02554 whole entry, looked up): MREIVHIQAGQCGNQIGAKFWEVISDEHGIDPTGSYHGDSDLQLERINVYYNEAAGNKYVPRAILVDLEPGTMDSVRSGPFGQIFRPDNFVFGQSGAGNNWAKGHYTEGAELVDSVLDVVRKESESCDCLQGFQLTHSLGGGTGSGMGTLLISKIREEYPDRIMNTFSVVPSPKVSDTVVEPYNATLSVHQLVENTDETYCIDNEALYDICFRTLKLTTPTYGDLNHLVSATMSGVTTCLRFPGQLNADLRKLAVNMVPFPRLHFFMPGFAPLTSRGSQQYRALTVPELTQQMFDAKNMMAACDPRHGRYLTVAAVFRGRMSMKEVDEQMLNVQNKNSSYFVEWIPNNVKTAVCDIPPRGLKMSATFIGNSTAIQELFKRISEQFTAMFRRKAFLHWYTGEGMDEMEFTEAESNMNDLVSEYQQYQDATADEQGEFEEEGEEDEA

Series [7] has as its target Tubulin (Homo sapiens) (UniProt P68371+Q9H4B7+P0DPH7+P68366+Q13509+Q71U36+P04350+Q3ZCM7+P07437+P68363+Q9BQE3+Q6PEY2+Q13885+Q9BVA1+Q9BUF5). Description: Inhibition of tubulin polymerization in human MCF7 cells assessed as induction of microtubules bundles formation at 1 uM incubated for 16 hrs by FITC-DAPI staining based confocal microscopic analysis. Type of series: cell-based.

Series [8] has as its system MCF7. Description: Inhibition of tubulin polymerization in human MCF7 cells assessed as loss of microtubules formation at 100 nM incubated for 16 hrs by FITC-DAPI staining based confocal microscopic analysis. It is filed as functional, cell-based. A digest of the protocol: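 MCF-7 seeded at 1×10^5 cells/ml on chamber glass slides and treated 16 h with paclitaxel (1 μM), test agent (100 nM) or vehicle (1% v/v ethanol). Fixed 20 min in 4% paraformaldehyde, permeabilised in 0.5% Triton X-100, blocked in 5% BSA. Stained with anti-α-tubulin–FITC (DM1A, 1:100, 2 h rt) and Alexa Fluor 488, DAPI counterstain. Imaged by confocal microscopy; three independent occasions.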

The nature of series [9]: Half life of the compound in pH 7.4 after 3 to 24 hrs by HPLC. Type of series: physicochemical. A digest of the protocol: (§2)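 10 mg compound was dissolved in 10 ml mobile phase as stock. 200 µL stock was diluted into 9.8 mL phosphate buffer (pH 4, 7.4 or 9, British Pharmacopeia 2010) and injected immediately. Samples were analysed at t=0, then every 3 h to 24 h, by reverse-phase C8 HPLC: acetonitrile:water 50:50, 1 ml/min, 254 nm detection. Half-life was derived from these runs.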

In series [10] the test system is MCF7. Description: Induction of apoptosis in human MCF7 cells assessed as accumulation at sub-G0/G1 level at 100 nM after 72 hrs by propidium iodide staining based flow cytometric analysis (reference value: 4%). It is filed as functional.
Series [11] is described as follows: Half life of the compound in pH 9 after 3 to 24 hrs by HPLC. It is filed as physicochemical. A digest of the protocol:
as §2

Series [12] is described as follows: Half life of the compound in pH 4 after 3 to 24 hrs by HPLC. Type of series: physicochemical. A digest of the protocol:
as §2

The nature of series [13]: Antitumor activity against human UACC62 cells xenografted in athymic nude mouse assessed as reduction in tumor cell growth at 37.5 mg/kg, ip by hollow fiber assay. Type of series: functional. Particulars: UACC-62, ip, read-out: TGI.
The test system of series [14] is MCF7. Kind of series: Induction of cell cycle arrest in human MCF7 cells assessed as accumulation at G2/M phase at 50 nM after 48 hrs by propidium iodide staining based flow cytometric analysis (reference value: 25%). Type of series: functional.
Series [15] is described as follows: Toxicity in ip dosed athymic nude mouse. Type of series: organism-based. The conditions noted are these: in vivo.
Series [16] can be described thus: Antiproliferative activity against human MDA-MB-321 cells assessed as cell viability after 72 hrs by MTT assay. It is filed as functional, cell-based. A digest of the protocol:
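MDA-MB-231 cells kept in DMEM with 10% FBS, 2 mM L-glutamine and penicillin/streptomycin. Seeded at 2.5 x 10⁴ cells/mL, 24 h at 37 °C, then exposed for 72 h to 1 nM–100 µM from ethanol stocks (1% v/v ethanol vehicle). MTT added at 1 mg/mL final for 2 h in the dark, DMSO solubilisation, absorbance read, viability relative to untreated controls.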

Series [17] has as its system MCF7. Description: Induction of apoptosis in human MCF7 cells assessed as accumulation at sub-G0/G1 level at 50 nM after 72 hrs by propidium iodide staining based flow cytometric analysis (reference value: 4%). Type of series: functional.
The subject of series [18] is MCF7. Kind of series: Induction of cell cycle arrest in human MCF7 cells assessed as accumulation at G2/M phase at 50 nM after 24 hrs by propidium iodide staining based flow cytometric analysis (reference value: 25%). It is filed as functional.

Take `COc1cc2c(c(OC)c1OC)-c1ccc(OC)c(=O)cc1[C@@H](NC(C)=O)CC2`: in series [1], the outcome was Active.
As usually defined, the GI50 is the concentration giving 50% growth inhibition. High values mean less potent growth inhibition, low ones more potent growth inhibition. What is called IC50 is the concentration needed to halve the response being measured. As to `COc1ccc([C@@H]2[C@H](Oc3ccccc3)C(=O)N2c2cc(OC)c(OC)c(OC)c2)cc1O` (relative stereo), in series [2], the Activity came out at 2.8%. Moreover, the figures for the GI50 in series [3] and in series [4] were 1450 nM and 360 nM, respectively. Besides, in series [5], the IC50 was found to be 383 nM. Besides, the fold change (FC) in series [6] stood at 1.1.
Regarding `CC(=O)O[C@H]1C(=O)[C@@]2(C)[C@H]([C@H](OC(=O)c3ccccc3)[C@]3(O)C[C@H](OC(=O)[C@H](O)[C@@H](NC(=O)c4ccccc4)c4ccccc4)C(C)=C1C3(C)C)[C@]1(OC(C)=O)CO[C@@H]1C[C@@H]2O`, the inhibition entry in series [7] was “Active”.
As to `COc1cc(N2C(=O)[C@@H](Oc3ccccc3)[C@H]2c2ccc(N(C)C)cc2)cc(OC)c1OC` (relative stereo), in series [2], the Activity amounted to 5.9%. Also, the IC50 in series [5] was 31000 nM. The fold change (FC) in series [6] turned out to be 0.
In the same order, the values of `COc1cc(N2C(=O)[C@H](Oc3ccccc3)[C@H]2c2ccc(C#N)cc2)cc(OC)c1OC` (relative stereo) are 2.1%, 168000 nM and 0.
With `COc1ccc(/C=C\c2cc(OC)c(OC)c(OC)c2)cc1O` [COMBRETASTATIN A4], the inhibition result in series [8] was “Active”. The Activity in [2] was determined as 5.5%. Further, in series [1], the outcome was Active. Also, in [5], the IC50 came to 3.9 nM. Also, the fold change (FC) in series [6] was determined as 6.
A word on the half-life: it is how long it takes for the measured level to halve. Read a high half-life as slow loss. As to `COc1ccc([C@@H]2[C@@H](Oc3ccccc3)C(=O)N2c2cc(OC)c(OC)c(OC)c2)cc1O` (relative stereo), the half-life is 8 h in series [9], 11 h in [11] and 12 h in series [12]. In addition, the Activity in [2] was 29%; in series [10], 34%. The IC50 in series [5] worked out at 38 nM. Also, the fold change (FC) in series [6] came to 3.2.
For the compound `COc1ccc([C@@H]2[C@@H](Oc3ccccc3)C(=O)N2c2cc(OC)c(OC)c(OC)c2)cc1N` (relative stereo), the inhibition entry in series [8] was “Active”. Besides, the half-life was greater than 24 h in series [9], 18 h in series [11] and 18 h in [12]. Moreover, the Activity in [2] was 10.2%; in series [14], 73%; in series [17], 35%; in series [18], 57%. The GI50 in series [3] was 22.4 nM; in [4] it was less than 10 nM. Moreover, the inhibition in vivo at 37.5 mg/kg in series [13] was found to be 50%. Further, the result in [1] was Active. For the same compound, the IC50 in series [5] is 13 nM; in series [16], 15 nM. Also, in series [15], the MTD was 100 mg/kg. In [6], the fold change (FC) stood at 1.8.
